Test results from ChEMBL document CHEMBL2169837 (J Med Chem, 2012).
≈ marks a conversion by molar mass, not a printed value. Calls of active or inactive are those of the source. The calls are words filed in the database; no cut-off is given here.

Assays:
[1] = molecular target: T1, Oxytocin receptor (Homo sapiens, UniProt P30559); experiment: Displacement of [3H]-AVP from human oxytocin receptor expressed in CHO cells after 30 mins; format: cell-based
T1 sequence (P30559 whole entry): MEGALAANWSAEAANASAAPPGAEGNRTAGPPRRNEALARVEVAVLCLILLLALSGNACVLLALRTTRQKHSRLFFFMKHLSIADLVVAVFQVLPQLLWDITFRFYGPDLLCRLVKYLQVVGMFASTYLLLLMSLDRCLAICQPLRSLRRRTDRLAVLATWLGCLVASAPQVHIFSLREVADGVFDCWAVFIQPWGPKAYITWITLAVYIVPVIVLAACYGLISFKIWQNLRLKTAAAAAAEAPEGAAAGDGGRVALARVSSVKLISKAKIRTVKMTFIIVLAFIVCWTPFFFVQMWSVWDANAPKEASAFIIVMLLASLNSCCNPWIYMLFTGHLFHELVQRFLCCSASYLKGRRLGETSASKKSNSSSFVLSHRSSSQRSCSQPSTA

[2] = molecular target: T2, Vasopressin V1b receptor (Homo sapiens) (UniProt P47901); experiment: Displacement of [3H]-AVP from human vasopressin V1b receptor expressed in CHO cells at 10 uM after 30 mins; format: cell-based
T2 sequence (whole entry): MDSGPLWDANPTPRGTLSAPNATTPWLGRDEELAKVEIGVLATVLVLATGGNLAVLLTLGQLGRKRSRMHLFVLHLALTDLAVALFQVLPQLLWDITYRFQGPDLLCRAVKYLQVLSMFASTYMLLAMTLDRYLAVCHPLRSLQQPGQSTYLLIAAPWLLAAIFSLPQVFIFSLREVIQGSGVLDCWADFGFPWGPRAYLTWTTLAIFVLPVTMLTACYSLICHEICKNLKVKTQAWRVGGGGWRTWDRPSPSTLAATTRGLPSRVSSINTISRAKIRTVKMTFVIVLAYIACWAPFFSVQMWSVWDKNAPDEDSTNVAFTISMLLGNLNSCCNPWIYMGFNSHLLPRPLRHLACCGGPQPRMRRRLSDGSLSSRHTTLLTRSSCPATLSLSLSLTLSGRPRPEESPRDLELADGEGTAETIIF
How it was run: (§1)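 Human OTR, V1aR or V1bR membranes from CHO cells, [3H]-AVP displacement with compound at a single 10 μM concentration, 30 min at 30 °C in Tris-HCl pH 7.4/MgCl2/BSA buffer.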

[3] = molecular target: T3, Vasopressin V1b receptor (Homo sapiens, UniProt P47901); experiment: Displacement of [3H]-AVP from human vasopressin V1b receptor expressed in CHO cells after 30 mins; format: cell-based
T3 sequence (P47901 whole entry): T2 sequence (whole entry)

[4] = molecular target: T4, Vasopressin V1a receptor (Homo sapiens, UniProt P37288); experiment: Displacement of [3H]-AVP from human vasopressin V1a receptor expressed in CHO cells at 10 uM after 30 mins; format: cell-based; how it was run: as §1
Target sequence in this assay (P37288 whole entry, looked up): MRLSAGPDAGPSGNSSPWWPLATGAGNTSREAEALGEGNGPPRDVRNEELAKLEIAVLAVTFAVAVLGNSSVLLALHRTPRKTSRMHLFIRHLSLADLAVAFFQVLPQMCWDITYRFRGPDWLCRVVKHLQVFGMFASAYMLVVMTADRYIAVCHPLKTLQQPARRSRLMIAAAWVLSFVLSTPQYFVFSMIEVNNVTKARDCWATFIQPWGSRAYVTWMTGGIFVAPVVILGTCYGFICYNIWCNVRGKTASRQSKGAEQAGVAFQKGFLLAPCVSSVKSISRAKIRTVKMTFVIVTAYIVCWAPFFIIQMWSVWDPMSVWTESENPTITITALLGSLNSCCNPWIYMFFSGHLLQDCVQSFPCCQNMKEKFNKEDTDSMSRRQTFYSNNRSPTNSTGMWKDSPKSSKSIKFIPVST

[5] = molecular target: T4, Vasopressin V1a receptor; experiment: Displacement of [3H]-AVP from human vasopressin V1a receptor expressed in CHO cells after 30 mins; format: cell-based
Target sequence in this assay (P37288 whole entry): as the sequence (P37288 whole entry, looked up) above

[6] = molecular target: T5, Vasopressin V2 receptor (Homo sapiens, UniProt P30518); experiment: Antagonist activity at human vasopressin V2 receptor expressed in CHO cells assessed as inhibition of AVP-induced cAMP accumulation after 30 mins by TR-FRET based HTRF assay; format: functional, cell-based
T5 sequence (P30518 whole entry): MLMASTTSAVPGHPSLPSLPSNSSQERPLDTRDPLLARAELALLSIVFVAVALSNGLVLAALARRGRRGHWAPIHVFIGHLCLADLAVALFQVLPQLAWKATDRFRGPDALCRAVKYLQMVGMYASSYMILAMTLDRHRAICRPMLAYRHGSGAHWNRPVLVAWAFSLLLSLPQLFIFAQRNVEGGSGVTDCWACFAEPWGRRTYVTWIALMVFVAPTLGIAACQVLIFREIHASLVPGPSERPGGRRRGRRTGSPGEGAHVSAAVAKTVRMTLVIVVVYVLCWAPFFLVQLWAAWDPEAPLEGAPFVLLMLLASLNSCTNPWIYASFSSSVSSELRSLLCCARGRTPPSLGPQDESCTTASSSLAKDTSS
How it was run: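 CHO cells stably expressing human V2R, 5 × 10^3 per well on polyornithine, used 24 h after seeding. Incubated 30 min at 37 °C with compound (10−12 to 10−5 M) plus phosphodiesterase inhibitor RO 201724 0.1 mM. Antagonist mode run with 1 nM AVP. Cells lysed and cAMP read by HTRF (TR-FRET). Kact/Kinact from three independent experiments in triplicate, mean ± SEM.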

[7] = molecular target: T5, Vasopressin V2 receptor; experiment: Agonist activity at human vasopressin V2 receptor expressed in CHO cells assessed as cAMP accumulation after 30 mins by TR-FRET based HTRF assay; format: functional, cell-based
How it was run: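 CHO cells stably expressing human V2R, 5 × 10^3 per well on polyornithine, used 24 h after seeding. Cells lysed and cAMP read by HTRF (TR-FRET). Kact/Kinact from three independent experiments in triplicate, mean ± SEM.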

[8] = molecular target: T5, Vasopressin V2 receptor; experiment: Displacement of [3H]-AVP from human vasopressin V2 receptor expressed in CHO cells after 30 mins; format: cell-based
[9] = molecular target: T1, Oxytocin receptor; experiment: Binding affinity to oxytocin receptor
How it was run: (§2)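 Membranes (5 μg protein) from CHO cells stably expressing human V2R, V1aR, V1bR or OTR. Incubated 30 min at 30 °C in 50 mM Tris-HCl pH 7.4, 5 mM MgCl2, 1 mg/mL BSA with [3H]-AVP (1−2 nM) and competitor from 100 pM to 100 μM. Nonspecific binding with 10 μM AVP. GF/C filtration; Ki by nonlinear least-squares regression. Triplicate, at least three membrane batches.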

[10] = molecular target: T4, Vasopressin V1a receptor; experiment: Binding affinity to vasopressin V1a receptor; how it was run: as §2
Target sequence in this assay (P37288 whole entry): as the sequence (P37288 whole entry, looked up) above

[11] = molecular target: T5, Vasopressin V2 receptor; experiment: Binding affinity to SNAP-tagged vasopressin V2 receptor expressed in HEK293 cells after 1 hr by TR-FRET assay; format: cell-based
How it was run: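 HEK 293T cells electroporated with SNAP-tag–V2R and grown 48 h. Receptor labeled 1 h at 37 °C with SNAP-Lumi4-Tb (100 nM) or SNAP-RED (300 nM), then washed. Rising fluorescent-ligand concentrations added and incubated overnight at 4 °C. TR-FRET read with excitation 340 nm, emission 620/665 nm. Nonspecific binding taken with 10 μM unlabeled ligand. Kd from saturation, three experiments in triplicate.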

[12] = molecular target: T6, Oxytocin receptor (Homo sapiens) (UniProt P30559); experiment: Displacement of [3H]-AVP from human oxytocin receptor expressed in CHO cells at 10 uM after 30 mins; format: cell-based; how it was run: as §1
T6 sequence (whole entry): T1 sequence (P30559 whole entry)

[13] = Solubility of the compound in HEPES buffer at pH 7.4 after 24 hrs; format: physicochemical
How it was run: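 Solubility measured in pH 7.4 HEPES buffer after 24 h incubation at 22 °C.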

[14] = organism: Homo sapiens; experiment: Selectivity ratio of Ki for human oxytocin receptor to Ki for human vasopressin V2 receptor

Ki [1] [nM]	inhibition [2] [%]	Ki [3] [nM]	inhibition [4] [%]	Ki [5] [nM]	Kb [6] [nM]	inhibition [6]	Activity [7]	Ki [8] [nM]	Ki [9] [nM]	Ki [10] [nM]	Kd [11] [nM]	inhibition [12] [%]	solubility at 24 h [13] [µM]	Ratio Ki [14]	SMILES
307	< 50	> 10000	< 50	> 10000	164	Dose-dependent effect	inactive	188							CCN(CC)c1ccc2c(-c3ccc(S(=O)(=O)[O-])cc3S(=O)(=O)NCCOCCOCCOCCn3cc(CNC(=O)CCC(=O)NC4CCCN(C(=O)c5ccc(NC(=O)c6ccccc6C)cc5)c5ccccc54)nn3)c3ccc(=[N+](CC)CC)cc-3oc2c1 (centres undefined)
						Dose-dependent effect	inactive		660	195					Cc1ccccc1C(=O)Nc1ccc(C(=O)N2CCCC(N(C)C)c3ccccc32)cc1 (centres undefined) [MOZAVAPTAN]
					0.54	Dose-dependent effect	inactive	14.2			2.53				CCN1/C(=C/C=C/C=C/C2=[N+](CC)c3ccc(S(=O)(=O)[O-])cc3C2(C)C)C(C)(CCCC(=O)NCCOCCOCCOCCOCCOCCOCCn2cc(CNC(=O)CCC(=O)NC3CCCN(C(=O)c4ccc(NC(=O)c5ccccc5-c5ccccc5)cc4)c4ccccc43)nn2)c2cc(S(=O)(=O)O)ccc21 (centres undefined)
> 10000	< 50	> 10000	< 50	> 10000	1.96	Dose-dependent effect	inactive	4				< 50	2.1 (≈ 2.85 µg/mL)		CCN(CC)c1ccc2c(-c3ccc(S(=O)(=O)NCCOCCOCCOCCn4cc(CNC(=O)CCC(=O)NC5CCCN(C(=O)c6ccc(NC(=O)c7ccccc7-c7ccccc7)cc6)c6ccccc65)nn4)cc3S(=O)(=O)[O-])c3ccc(=[N+](CC)CC)cc-3oc2c1 (centres undefined)
> 10000	< 50	> 10000	< 50	> 10000	2.12	Dose-dependent effect	inactive	14.1				< 50			CCN(CC)c1ccc2c(-c3ccc(S(=O)(=O)[O-])cc3S(=O)(=O)NCCOCCOCCOCCn3cc(CNC(=O)CCC(=O)NC4CCCN(C(=O)c5ccc(NC(=O)c6ccccc6-c6ccccc6)cc5)c5ccccc54)nn3)c3ccc(=[N+](CC)CC)cc-3oc2c1 (centres undefined)
					3.8	Dose-dependent effect	inactive	25.3					2.1 (≈ 2.1 µg/mL)		CCN(CC)c1ccc2c(-c3ccc(S(=O)(=O)NC4CCCN(C(=O)c5ccc(NC(=O)c6ccccc6-c6ccccc6)cc5)c5ccccc54)cc3S(=O)(=O)[O-])c3ccc(=[N+](CC)CC)cc-3oc2c1 (centres undefined)
					8.91	Dose-dependent effect	inactive	16.8					6.2 (≈ 7.47 µg/mL)		CCN(CC)c1ccc2c(-c3ccc(S(=O)(=O)NCCOCCOCCOCCC(=O)NC4CCCN(C(=O)c5ccc(NC(=O)c6ccccc6-c6ccccc6)cc5)c5ccccc54)cc3S(=O)(=O)[O-])c3ccc(=[N+](CC)CC)cc-3oc2c1 (centres undefined)
					2.03	Dose-dependent effect	inactive	12.7					3.7 (≈ 4.23 µg/mL)		CCN(CC)c1ccc2c(-c3ccc(S(=O)(=O)N4CCN(CCC(=O)NC5CCCN(C(=O)c6ccc(NC(=O)c7ccccc7-c7ccccc7)cc6)c6ccccc65)CC4)cc3S(=O)(=O)[O-])c3ccc(=[N+](CC)CC)cc-3oc2c1 (centres undefined)
					0.66	Dose-dependent effect	inactive	7.6					3.1 (≈ 3.41 µg/mL)		CCN(CC)c1ccc2c(-c3ccc(S(=O)(=O)NCCCCC(=O)NC4CCCN(C(=O)c5ccc(NC(=O)c6ccccc6-c6ccccc6)cc5)c5ccccc54)cc3S(=O)(=O)[O-])c3ccc(=[N+](CC)CC)cc-3oc2c1 (centres undefined)
495	< 50	> 10000	< 50	> 10000	16.7	Dose-dependent effect	inactive	54.3					3.4 (≈ 4.4 µg/mL)		CCN(CC)c1ccc2c(-c3ccc(S(=O)(=O)NCCOCCOCCOCCn4cc(CNC(=O)CCC(=O)NC5CCCN(C(=O)c6ccc(NC(=O)c7ccccc7C)cc6)c6ccccc65)nn4)cc3S(=O)(=O)[O-])c3ccc(=[N+](CC)CC)cc-3oc2c1 (centres undefined)
808	< 50	> 10000		1750	0.1	Dose-dependent effect	inactive	9.02			2.33				CCN1/C(=C/C=C/C=C/C2=[N+](CC)c3ccc(S(=O)(=O)[O-])cc3C2(C)C)C(C)(CCCC(=O)NCCOCCOCCOCCn2cc(CNC(=O)CCC(=O)NC3CCCN(C(=O)c4ccc(NC(=O)c5ccccc5-c5ccccc5)cc4)c4ccccc43)nn2)c2cc(S(=O)(=O)O)ccc21 (centres undefined)
665	< 50	> 10000	< 50	> 10000	0.78	Dose-dependent effect	inactive	26.1			11.1			25	O=C(CCC(=O)NC1CCCN(C(=O)c2ccc(NC(=O)c3ccccc3-c3ccccc3)cc2)c2ccccc21)NCc1cn(CCOCCOCCOCCNC(=S)Nc2ccc(-c3c4ccc(=O)cc-4oc4cc(O)ccc34)c(C(=O)O)c2)nn1 (centres undefined)
